In data set [1] the test system is NRK-52E. Kind of data set: Cytotoxicity against rat NRK-52E cells assessed as reduction in cell viability at 1 to 50 uM pretreated with 33 mM glucose for 6 hrs followed by compound addition and measured after 24 hrs by Alamar blue dye based microplate reader analysis. The format is toxicity. Particulars: dose 1-50 µM. A digest of the protocol:
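Alamar blue assay in NRK-52E cells grown in high-glucose DMEM with 10% FBS at 37 °C, 5% CO2. At 80-90% confluency, cells got 33 mM glucose for 6 h, then compound at 1-50 μM (vehicle 0.1% DMSO + 1XPBS) for 24 h. Dye incubation 4 h; OD read at 570 and 600 nm. Viability expressed as the absorbance ratio to the vehicle control.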
(In general: Resazurin is reduced to fluorescent resorufin, in cell work by metabolically active cells.)

Data set [2] concerns the target T1, Sodium/glucose cotransporter 2 (Rattus norvegicus) (UniProt P53792).
T1 sequence (whole entry): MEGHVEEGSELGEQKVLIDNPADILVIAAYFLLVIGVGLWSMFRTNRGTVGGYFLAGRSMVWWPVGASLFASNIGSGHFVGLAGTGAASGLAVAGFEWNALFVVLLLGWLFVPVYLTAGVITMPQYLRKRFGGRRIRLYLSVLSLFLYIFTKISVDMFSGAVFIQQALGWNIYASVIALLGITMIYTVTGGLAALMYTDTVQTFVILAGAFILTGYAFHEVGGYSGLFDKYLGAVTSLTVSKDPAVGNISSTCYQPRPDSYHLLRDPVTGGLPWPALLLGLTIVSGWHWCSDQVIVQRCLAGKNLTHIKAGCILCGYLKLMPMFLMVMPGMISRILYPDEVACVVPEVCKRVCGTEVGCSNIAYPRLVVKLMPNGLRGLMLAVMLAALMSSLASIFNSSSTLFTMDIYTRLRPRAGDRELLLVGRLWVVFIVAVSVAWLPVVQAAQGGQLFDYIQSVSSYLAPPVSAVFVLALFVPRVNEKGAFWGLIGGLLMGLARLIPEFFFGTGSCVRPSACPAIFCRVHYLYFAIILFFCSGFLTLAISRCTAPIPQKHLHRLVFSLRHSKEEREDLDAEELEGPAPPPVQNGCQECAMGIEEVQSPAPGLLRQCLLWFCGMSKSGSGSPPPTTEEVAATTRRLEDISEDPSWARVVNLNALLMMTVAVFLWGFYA
Briefly: Inhibition of SGLT2-mediated glucose uptake in rat NRK-52E cells assessed as reduction in glucose uptake at 1 to 10 uM preincubated with 33 mM glucose for 6 hrs followed by compound addition and measured after 24 hrs by fluorescence based microplate reader analysis. The format is cell-based. The conditions noted are these: dose 1-10 µM. A digest of the protocol:
(§1)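 6-NBDG uptake in NRK-52E cells seeded at 1×10^4/well, exposed to 33 mM glucose for 6 h, then to compound (1, 5, 10 μM; dose series 100 nM-10 μM; vehicle 0.1% DMSO + 1XPBS) for 24 h. Cells were rinsed in Na+-free buffer and given 20 μM 6-NBDG in Na+ or Na+-free HEPES buffer (pH 7.4) for 20 min at 37 °C. After lysis in 1% Triton X (pH 10) plus DMSO, fluorescence was read at 470/540 nm. Results are fold change vs control; n = 3.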

The target of data set [3] is T1, Sodium/glucose cotransporter 2 (Rattus norvegicus). Briefly: Inhibition of SGLT2-mediated glucose uptake in rat NRK-52E cells assessed as fold decrease in reduction of glucose uptake at 1 uM preincubated with 33 mM glucose for 6 hrs followed by compound addition and measured after 24 hrs by fluorescence based microplate reader analysis relative to glucose alone. The format is cell-based. A digest of the protocol:
as §1

Data set [4] addresses T2, Sodium/glucose cotransporter 2 (Rattus norvegicus, UniProt P53792).
T2 sequence (P53792 whole entry): T1 sequence (whole entry)
Kind of data set: Inhibition of SGLT2-mediated glucose uptake in rat NRK-52E cells assessed as reduction in glucose uptake preincubated with 33 mM glucose for 6 hrs followed by compound addition and measured after 24 hrs by fluorescence based microplate reader analysis. The format is cell-based. Put shortly: as §1

In data set [5] the target is T1, Sodium/glucose cotransporter 2 (Rattus norvegicus). Briefly: Inhibition of SGLT2-mediated glucose uptake in rat NRK-52E cells assessed as reduction in glucose uptake by measuring fold change at 500 nM preincubated with 33 mM glucose for 6 hrs followed by compound addition and measured after 24 hrs by fluorescence based microplate reader analysis. The format is cell-based. Put shortly:
as §1

For data set [6], the system named is NRK-52E. Kind of data set: Downregulation of SGLT2 protein expression in glucose-induced rat NRK-52E cells at 1 to 5 uM by Western blotting analysis. The format is functional, cell-based. The conditions noted are these: dose 1-5 µM. A digest of the protocol:
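NRK-52E cells got 33 mM glucose for 6 h, then compound for 24 h, and were lysed in RIPA with protease/phosphatase inhibitors; protein was measured by BCA. Samples of about 20-30 μg were run on 10% SDS-PAGE and transferred to nitrocellulose. Blots were blocked in 1% BSA, probed with anti-SGLT2 (1:1000) overnight at 4 °C, then HRP anti-rabbit (1:1000) for 2 h, and detected by ECL with densitometry. β-actin served as loading control; three repeats.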
Background: In western blotting, separated proteins are transferred to a membrane and probed.

Data set [7] deals with NRK-52E. Kind of data set: Effect of SGLT1 protein expression in glucose-induced rat NRK-52E cells at 1 to 5 uM by Western blotting analysis. The format is functional, cell-based. Particulars: dose 1-5 µM.
The test system of data set [8] is NRK-52E. Kind of data set: Inhibition of ROS generation in rat NRK-52E cells assessed as reduction in intracellular ROS generation at […] preincubated with glucose for 6 hrs followed by compound addition and measured after 24 hrs by DCFDA staining based spectrofluorometric analysis relative to glucose alone. The format is functional, cell-based. Put shortly:
(§2)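 NRK-52E cells in 24-well plates got 33 mM glucose for 6 h, then compound at 100 nM-10 μM (vehicle 0.1% DMSO + 1XPBS) for 24 h. Cells were loaded with 10 μM H2DCFDA for 30 min at 37 °C in the dark, lysed with 1% Triton X-100 and DMSO. Fluorescence was read at 480/530 nm in triplicate; the glucose-only signal was set as 100%.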

The next data set deals with Mitochondrial membrane. Briefly: Restoration of mitochondrial membrane depolarization in glucose induced rat NRK-52E cells assessed as increase in green fluorescence intensity at […] pretreated with glucose for 6 hrs followed by compound addition and measured after 24 hrs by rhodamine-123 staining based cytofluorimetric analysis. The format is cell membranes. A digest of the protocol: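 NRK-52E cells (2×10^5/well) received 33 mM glucose for 6 h, then compound at 500 nM, 1 or 5 μM for 24 h. They were stained with 200 ng/mL rhodamine 123 for 30 min at 37 °C, washed, and analysed by flow cytometry.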

Data set [9] relates to NRK-52E. Kind of data set: Downregulation of NOX-4 expression in glucose induced rat NRK-52E cells at 1 to 5 uM by Western blotting analysis. The format is functional, cell-based. The conditions noted are these: dose 1-5 µM.
Data set [10] concerns NRK-52E. Briefly: Inhibition of NF-kappaB activation in glucose induced rat NRK-52E cells at 0.005 to 5 uM by Western blotting analysis. Particulars: dose 0.005-5 µM. The format is cell-based.
The subject of data set [11] is NRK-52E. Kind of data set: Downregulation of IL-6 expression in glucose induced rat NRK-52E cells at 0.005 to 5 uM by Western blotting analysis. The format is functional, cell-based. The conditions noted are these: dose 0.005-5 µM.
The test system of data set [12] is NRK-52E. Kind of data set: Downregulation of TGF-beta1 expression in glucose induced rat NRK-52E cells at 0.005 to 5 uM by Western blotting analysis. The format is functional, cell-based. Particulars: dose 0.005-5 µM.
For data set [13], the system named is NRK-52E. Kind of data set: Inhibition of fibronectin expression in glucose induced rat NRK-52E cells at 0.005 to 5 uM by Western blotting analysis. The format is functional, cell-based. The conditions noted are these: dose 0.005-5 µM.
Data set [14] relates to NRK-52E. Kind of data set: Inhibition of collagen-IV expression in glucose induced rat NRK-52E cells at 0.005 to 5 uM by Western blotting analysis. The format is functional, cell-based. The conditions noted are these: dose 0.005-5 µM.
Data set [15] relates to NRK-52E. Briefly: Inhibition of ROS generation in rat NRK-52E cells assessed as reduction in intracellular ROS generation at 0.25 to 10 uM preincubated with glucose for 6 hrs followed by compound addition and measured after 24 hrs by DCFDA staining based spectrofluorometric analysis. The format is functional, cell-based. The conditions noted are these: dose 0.25-10 µM. A digest of the protocol: as §2

The test system of data set [16] is NRK-52E. Briefly: Induction of AMPK phosphorylation in glucose induced rat NRK-52E cells at 1 to 5 uM by Western blotting analysis. The format is cell-based. The conditions noted are these: filed as activator, dose 1-5 µM.

pIC50: −log10 of the molar value. Activity calls are given as the source filed them. No cut-off for these calls is given here.

Broadly, the pIC50 is −log10 of the IC50, conventionally taken in molar units.

In the case of `C[C@]12CC[C@H](O)CC1=CC[C@@H]1[C@@H]2CC[C@]2(C)c3c(cnc4nc5cc(Cl)ccc5n34)C[C@@H]12`, the Activity entry in the data set with NRK-52E [1] is recorded as “Non-toxic”.

`CC(=O)O[C@H]1CC[C@@]2(C)C(=CC[C@@H]3[C@@H]2CC[C@]2(C)c4c(cnc5cc(-c6ccc(Cl)cc6)nn45)C[C@@H]32)C1`: the Activity result in the data set with NRK-52E [1] is listed as “Non-toxic”.

As to `CC(=O)O[C@H]1CC[C@@]2(C)C(=CC[C@@H]3[C@@H]2CC[C@]2(C)c4c(cnc5c(C#N)cnn45)C[C@@H]32)C1`, the Activity result with NRK-52E [1] is on record as “Non-toxic”.

Take `C[C@]12CC[C@H](O)CC1=CC[C@@H]1[C@@H]2CC[C@]2(C)c3c(cnc4cc(-c5ccc(Cl)cc5)nn34)C[C@@H]12`: the Activity result in the data set on NRK-52E [1] was “Non-toxic”.

Take `CC(=O)O[C@H]1CC[C@@]2(C)C(=CC[C@@H]3[C@@H]2CC[C@]2(C)c4c(cnc5nc6ccc(Cl)cc6n45)C[C@@H]32)C1`: the Activity result in the data set on NRK-52E [1] was “Non-toxic”.

In the case of `COc1cccc2nn3c4c(cnc3c12)C[C@H]1[C@@H]2CC=C3C[C@@H](O)CC[C@]3(C)[C@H]2CC[C@]41C`, in the data set on NRK-52E [1], the Activity result is reported as “Non-toxic”. The inhibition result in [2] is “inactive”.

In the case of `CC(=O)O[C@H]1CC[C@@]2(C)C(=CC[C@@H]3[C@@H]2CC[C@]2(C)c4c(cnc5cc(-c6ccc(Br)cc6)nn45)C[C@@H]32)C1`, the Activity entry in the data set on NRK-52E [1] was “Non-toxic”.

With `CC(=O)O[C@H]1CC[C@@]2(C)C(=CC[C@@H]3[C@@H]2CC[C@]2(C)c4c(cnc5nc6c(Cl)cccc6n45)C[C@@H]32)C1`, the Activity result in the data set with NRK-52E [1] is reported as “Non-toxic”.

On to `C[C@]12CC[C@H](O)CC1=CC[C@@H]1[C@@H]2CC[C@]2(C)c3c(cnc4nc5ccccc5n34)C[C@@H]12`, for which, in the data set on NRK-52E [1], the Activity entry is on record as “Non-toxic”. Also, the inhibition entry (in [2]; with NRK-52E [8]; in the data set with NRK-52E [10]; with NRK-52E [13]; with NRK-52E [14]) was “Active” each time. The fold change (FC) in data set [3] was determined as 2; in data set [5] it was 1.4. Moreover, the pIC50 in [4] is 8.54. Moreover, the outcome in the data set on NRK-52E [6], with Mitochondrial membrane, with NRK-52E [9], with NRK-52E [11], in the data set on NRK-52E [12] and in the data set with NRK-52E [16] was Active. For the same compound, the outcome with NRK-52E [7] was inactive. The inhibition result in the data set on NRK-52E [15] is listed as “Active; Significant Decrease Observed”.

Consider `C[C@]12CC[C@H](O)CC1=CC[C@@H]1[C@@H]2CC[C@]2(C)c3c(cnc4cc(-c5ccccc5)nn34)C[C@@H]12`, for which, in the data set with NRK-52E [1], the Activity result was “Non-toxic”.

For `CC(=O)O[C@H]1CC[C@@]2(C)C(=CC[C@@H]3[C@@H]2CC[C@]2(C)c4c(cnc5cc(-c6ccccc6)nn45)C[C@@H]32)C1`, in the data set on NRK-52E [1], the Activity entry is reported as “Non-toxic”.

`Cc1ccc([C@@H]2O[C@H](CO)[C@@H](O)[C@H](O)[C@H]2O)cc1Cc1ccc(-c2ccc(F)cc2)s1` [CANAGLIFLOZIN ANHYDROUS]: the negative-log IC50 (pIC50) in data set [4] was 8.63.

`C[C@]12CC[C@H](O)CC1=CC[C@@H]1[C@@H]2CC[C@]2(C)c3c(cnc4nc5c(Cl)cccc5n34)C[C@@H]12`: in the data set with NRK-52E [1], the Activity result is on record as “Non-toxic”.

As for `COc1cccc2nn3c4c(cnc3c12)C[C@H]1[C@@H]2CC=C3C[C@@H](OC(C)=O)CC[C@]3(C)[C@H]2CC[C@]41C`, in the data set with NRK-52E [1], the Activity result is reported as “Non-toxic”. Further, in data set [2], the inhibition result was “inactive”.

On to `CC(=O)O[C@H]1CC[C@@]2(C)C(=CC[C@@H]3[C@@H]2CC[C@]2(C)c4c(cnc5nc6ccccc6n45)C[C@@H]32)C1`, for which the Activity entry with NRK-52E [1] was “Non-toxic”.

With `C[C@]12CC[C@H](O)CC1=CC[C@@H]1[C@@H]2CC[C@]2(C)c3c(cnc4cc(-c5ccc(Br)cc5)nn34)C[C@@H]12`, in the data set with NRK-52E [1], the Activity result is “Non-toxic”.

With `CC(=O)O[C@H]1CC[C@@]2(C)C(=CC[C@@H]3[C@@H]2CC[C@]2(C)c4c(cnc5nc6cc(Cl)ccc6n45)C[C@@H]32)C1`, in the data set with NRK-52E [1], the Activity result is on record as “Non-toxic”.

The record behind these values is ChEMBL document CHEMBL6134775, “Breaking boundaries in diabetic nephropathy treatment: design and synthesis of novel steroidal SGLT2 inhibitors” (RSC Med Chem, 2025).
